# Hits are enriched below; roughly 7.4% of the tested compounds scored in any of these assays.
# M1 ag = activates the M1 muscarinic receptor | CHO-M1 cells, Fluo-4 calcium fluorescence, agonist mode; hits give high values | B-score at 10 µM | actives 3% (n = 64,000) | AID 626;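 active = fluorescence rise, raw or as B-score row- and column-corrected plate score, outside the 99.7% band of its plate's samples, either direction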
# JNK3 inh = blocks human JNK3 kinase activity; P53779; purified JNK3 kinase activity, HTS; inhibition, % at 8 µM; actives 0.61% (n = 60,000); in the data active = inhibition above about 17%;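 also: 0% = DMSO and 100% = reference inhibitor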
# Jurkat tox 60K = cytotoxicity toward Jurkat cells; Jurkat E6.1 viability, ATP luminescence, 48 h; inhibition, % at 4 µM; actives 1.2% (n = 56,000);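 active = inhibition above the mean inhibition of all tested compounds plus 3 SD, cut at about 28% in these data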
# S1P1 ag pot = S1P1 (human) agonism or agonism potentiation; S1P1 CRE-bla cells, forskolin, beta-lactamase FRET, potentiator mode; S1P1 agonist co-added at EC20, 2 nM; 100% = saturating reference agonist, 0% = basal; P21453; activation, % at 9.5 µM; actives 0.57% (n = 56,000);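 active = activation above a cutoff set at the mean activation of all tested compounds plus 3 SD, cut at about 54% in these data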;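 also: forskolin at 4 µM as EC80 and the EC20 agonist is SEW2871; 100% = SEW2871 at its EC100 plus forskolin at EC80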
# M1 antagonist = blocks the rat M1 muscarinic receptor response to acetylcholine; P08482; CHO-M1 cells, Fluo-4 calcium, ACh EC80 antagonist mode; hits give low values; B-score at 10 µM; actives 3.4% (n = 64,000); AID 628;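 active = calcium fluorescence response, raw or row-and-column corrected B-score, differing from the plate sample mean either way at a set confidence level, mostly lower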
# Target sequence (P08482 whole entry, looked up): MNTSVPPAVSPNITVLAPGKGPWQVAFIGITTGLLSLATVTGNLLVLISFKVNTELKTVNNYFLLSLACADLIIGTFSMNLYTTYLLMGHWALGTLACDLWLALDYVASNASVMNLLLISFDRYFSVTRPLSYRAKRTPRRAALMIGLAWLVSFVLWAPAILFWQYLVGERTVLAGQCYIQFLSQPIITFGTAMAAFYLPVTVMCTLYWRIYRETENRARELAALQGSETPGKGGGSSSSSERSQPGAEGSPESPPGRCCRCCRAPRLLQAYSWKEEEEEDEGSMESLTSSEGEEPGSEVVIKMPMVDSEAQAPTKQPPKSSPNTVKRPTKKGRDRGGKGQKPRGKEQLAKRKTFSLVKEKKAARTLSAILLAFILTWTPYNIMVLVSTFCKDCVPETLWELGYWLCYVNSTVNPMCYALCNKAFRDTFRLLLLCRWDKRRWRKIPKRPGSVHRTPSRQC
# S1P3 ag = S1P3 (human) receptor agonism; actives 0.1% (n = 60,000); S1P3 NFAT-BLA reporter cells, FRET ratio; relative to 1 µM S1P, basal subtracted; Q99500; activation, % at 4.5 µM; AID 373;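 active = activation above the screen-wide mean plus 3 SD, cut at about 4.5% in these data, passing the limit was not always enough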
#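 Material: Human S1P3 NFAT-BLA reporter CHO cells | Incubation: Overnight plating, 4 h compound 37 °C, 2 h substrate RT | Signal: FRET β-lactamase substrate fluorescence, excitation 405 nm, 460/535 nm emission ratio, background-subtracted | Compound: 4.5 µM final, single dose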
# Starred values were filed as active, the others as inactive; · = no result given.
SMILES,M1 ag,JNK3 inh,Jurkat tox 60K,S1P1 ag pot,M1 antagonist,S1P3 ag
COc1ccc(S(=O)(=O)N(CCCN2CCCC2=O)Cc2cc3c(C)cc(C)cc3[nH]c2=O)cc1,5.1*,-2,-11,-7,-0.065,0
COn1c(SC2CCCCC2)nc2ccccc2c1=O,0.32,0,·,5,0.034,0
O=c1c2ccccc2nnn1CSc1nnc(-c2cccs2)n1Cc1ccccc1,1.2,2,28*,17,-0.49,2
CCN(CC)c1ccc2cc(-c3nnc(-c4ccncc4)o3)c(=O)oc2c1,401*,1,·,2,-15*,-3
C=CCn1c(N(C)C)nc2c1c(=O)[nH]c(=O)n2C,0.016,-5,-5,-11,-0.0047,-1
Cc1noc(C)c1S(=O)(=O)Nc1ccc(C(=O)NC2CCCCCC2)cc1,-0.09,1,6,-8,-1.1,-1
COc1ccc(S(=O)(=O)N2Cc3ccccc3CC2C(=O)O)cc1OC (stereo not drawn),-0.45,-3,-3,-8,-0.81,0
Cc1ccc(NC(=O)Cc2nc(CSc3nnc(-c4ccc5c(c4)OCO5)o3)cs2)cc1,-0.05,5,5,46,-0.43,1
O=C(Nc1ccc(N2CCOCC2)c(Cl)c1)c1cccc(F)c1,1.2,8,1,88*,0.37,-1
Cc1ccc(C)c(-n2c(CNC(=O)c3ccco3)nnc2SCC(=O)Nc2nnc(C)s2)c1,0.41,-4,-4,8,-0.34,-1
O=C(NC1CC1)c1ccc(CS(=O)(=O)c2c(Cl)cccc2Cl)o1,-0.061,-1,0,-6,-0.087,0
Cc1cnc(C(=O)Nc2cccc3cccnc23)cn1,-0.46,-1,84*,-6,0.3,0
CC1CCN(C(=O)CSc2nnc(CN3CCOCC3)n2-c2ccccc2)CC1,-0.42,7,-5,-12,-0.32,1
NC(=O)NC(Cc1ccccc1)c1ccccc1 (stereo not drawn),2.3*,-1,-2,-20,-0.24,1
COc1ccc(-c2nnc(SCC(=O)Nc3ccccc3OC)o2)cc1,-0.37,2,9,-4,-0.07,0
CC(=O)N(C)C1(c2nnnn2CCOC(=O)Nc2cccc3ccccc23)CCCC1,0.51,-4,2,18,0.016,0
CCOC(=O)CS(=O)(=O)c1nc(-c2ccccc2)cc(C(F)(F)F)n1,0.53,2,55*,2,-2.1,-1
CC(C)c1nc2oc3c(NCc4ccccn4)ncnc3c2c2c1COC(C)(C)C2,4.6*,-6,1,-53,0.42,1
CS(=O)(=O)N1CCc2cc(-c3csc(NC(=O)Cc4cccs4)n3)ccc21,-0.011,4,70*,42,0.24,-1
COc1ccc(-c2nn(-c3ccccc3)cc2C(=O)O)cc1,0.25,7,3,4,-0.11,-1
CCn1c(C)nc2cc(-c3nc4n(n3)Cc3ccccc3-4)ccc21,1,3,62*,-44,0.14,0
O=S(=O)(c1ccc(OCC(O)CN2CCN(c3ccccc3)CC2)cc1)N1CCOCC1 (stereo not drawn),-0.3,1,4,6,-0.55,-1
COc1ccc(Cl)cc1-c1n[nH]c(=S)o1,0.43,37*,-2,·,1.2,0
O=C(CCCCCn1c(=O)[nH]c2ccsc2c1=O)N1CCN(C2CCCCC2)CC1,1.5,7,5,-4,0.012,0
C/C(NC1CCCC1)=C(/C#N)C(N)=O,0.16,32*,-5,-12,-1.2,0
SMILES,M1 ag,JNK3 inh,Jurkat tox 60K,S1P1 ag pot,M1 antagonist,S1P3 ag
Cc1ccc(-c2nnc(SCC(=O)Nc3ccc4c(c3)OCCO4)n2N)cc1,0.62,9,7,-6,1.6,-1
c1ccc2c(c1)nc(N1CCOCC1)c1c3ccccc3[nH]c21,0.89,59*,2,-13,0.068,-1
C=CCn1c(Cc2csc(N)n2)nnc1SCC(=O)OCC,-0.98,2,-7,-13,0.22,0
Cc1ccnc(NC(=O)CCCOc2cc(=O)n(C)c3ccccc23)c1,-0.2,27*,89*,-25,-0.67,-1
CC(C)(C)OC(=O)N[C@@H](Cc1ccccc1)c1nnc(S(=O)(=O)Cc2cccc(F)c2)o1,0.068,13,20,70*,-0.08,-1
O=C(CN1CCN(c2ncccn2)CC1)NCCC1=CCCCC1,0.1,·,·,·,0.99,·
O=S(=O)(c1ccccc1Cl)N1CCCC(c2nc(-c3cccnc3)no2)C1 (stereo not drawn),-0.22,-9,-2,3,0.49,0
COC(=O)c1[nH]c2ccccc2c1NC(=O)CN1CCN(Cc2ccc3c(c2)OCO3)CC1,0.17,-1,10,-17,-1.6,1
O=c1c(/C=N/O)coc2ccc3ccccc3c12,-0.31,1,1,-4,-0.63,-1
CCCCOC(=O)c1[nH]c2c(c1C)C(=O)CC(c1cc(OC)c(OC)c(OC)c1)C2 (stereo not drawn),-0.0029,-7,46*,134*,-0.51,-1
Oc1[nH]c2ccccc2c1C=Nc1ccc2c(c1)OCO2,-0.49,36*,-5,-12,-0.17,0
Cc1cccc(OCC(=O)Nc2cc(C)ccc2O)c1,0.12,2,55*,-12,0.002,-1
O=C(CCC1CCCCC1)Nc1ccccc1O,0.32,0,25,·,-0.48,-2
Cc1cc(C)c2ccc(N)nc2c1O,0.32,-13,44*,-26,-0.035,-1
c1ccc(-c2noc(-c3ccc4c(c3)OCO4)n2)nc1,-0.27,5,41*,3,0.25,-1
COc1ccccc1-c1cc(C(=O)Nc2cc(C)nn2-c2ccccc2)no1,-0.07,1,89*,65,0.46,-1
CCOC(=O)N1CCN(CC(O)COC2CC(C)CC(C)(C)C2)CC1 (stereo not drawn),-1.2,4,0,-5,-1.3,0
Cc1ccc2cc(CN(Cc3ccco3)C(=O)c3cccs3)c(=O)[nH]c2c1,-0.24,4,92*,-4,-0.34,0
Cc1cccc(-c2noc(CCC(=O)Nc3ccccc3)n2)c1,0.59,1,-4,-16,-0.65,-1
O=C(Nc1ccc(Cl)cc1)N(Cc1cccnc1)Cc1ccco1,-0.26,-5,2,6,-0.52,1
COc1ccccc1NC(=O)N1CCN(c2cc(-c3ccccc3)nc3ncnn23)CC1,6.3*,0,2,36,-0.33,0
CCCCN(CC)CCNc1c(NC2CCN(C(=O)OCC)CC2)c(=O)c1=O,0.27,-4,-5,4,-0.063,1
CC(C)Cn1c(=O)c(C(=O)Nc2ccccc2S(N)(=O)=O)c(O)c2ccccc21,1.3,3,7,120*,-0.88,-2

# Screens from PubChem.
